From PubChem
ERAP1 HTS inh: ERAP1 (human) enzyme inhibition | recombinant ERAP1, Leu-AMC fluorescence, 60 min | Q9NZ08 | inhibition, % at 10.7 µM | 0.15% of 340,000 active;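 active = mean replicate inhibition of at least 30%, or all replicates individually reaching that 30% level; inactive = mean below 30% and not every replicate reaching it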
Target sequence (Q9NZ08 whole entry, looked up): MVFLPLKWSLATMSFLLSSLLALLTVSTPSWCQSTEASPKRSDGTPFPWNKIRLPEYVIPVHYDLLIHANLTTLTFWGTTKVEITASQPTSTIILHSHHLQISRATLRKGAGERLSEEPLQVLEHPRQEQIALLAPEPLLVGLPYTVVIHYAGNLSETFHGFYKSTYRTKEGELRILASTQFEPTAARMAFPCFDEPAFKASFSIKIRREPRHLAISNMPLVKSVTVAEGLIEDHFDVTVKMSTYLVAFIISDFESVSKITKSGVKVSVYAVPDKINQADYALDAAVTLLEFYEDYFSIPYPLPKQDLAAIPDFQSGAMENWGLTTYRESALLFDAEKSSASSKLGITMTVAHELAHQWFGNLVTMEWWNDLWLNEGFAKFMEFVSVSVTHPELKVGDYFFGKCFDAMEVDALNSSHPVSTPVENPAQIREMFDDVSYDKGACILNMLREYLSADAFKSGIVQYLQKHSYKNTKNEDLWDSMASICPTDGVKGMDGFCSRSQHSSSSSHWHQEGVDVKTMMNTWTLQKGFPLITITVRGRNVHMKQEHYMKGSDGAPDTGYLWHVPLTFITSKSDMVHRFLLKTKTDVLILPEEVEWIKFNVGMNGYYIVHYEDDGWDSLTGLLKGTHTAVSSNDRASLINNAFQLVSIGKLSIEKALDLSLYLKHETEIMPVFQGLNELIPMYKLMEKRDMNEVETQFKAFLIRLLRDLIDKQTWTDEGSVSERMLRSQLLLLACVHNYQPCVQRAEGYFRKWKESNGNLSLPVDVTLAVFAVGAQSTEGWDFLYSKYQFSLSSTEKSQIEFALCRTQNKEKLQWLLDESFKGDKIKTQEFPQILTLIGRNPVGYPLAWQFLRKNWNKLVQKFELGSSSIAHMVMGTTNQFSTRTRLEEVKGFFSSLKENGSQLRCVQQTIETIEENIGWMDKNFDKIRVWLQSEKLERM
PglD DTNB: PglD (C. jejuni) enzyme inhibition. inhibition, % at 12.5 µM. 0.098% of 360,000 active. purified PglD enzyme, DTNB colorimetric CoA detection; in the data active = inhibition above about 16%, passing the limit was not always enough
E-sel inducer: induces E-selectin expression in human endothelial cells | activation, % at 7.58 µM | 0.37% of 260,000 active | P16581 | AID 686992 | HUVEC E-selectin immunofluorescence imaging; normalized: neutral wells 0, TNF-alpha wells 100;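 active = mean E-selectin-positive cell signal at least 10% of the positive control, reached in at least 60% of replicates, without over 20% cell loss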
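Assay system: HUVEC, human umbilical vein endothelial cells / Amount: 3,000 HUVEC/well / Controls: TNF-alpha positive control, DMSO neutral control / Compound dosing: single concentration / Medium: EGM-2 over gelatin coat / Evaluation: percent E-selectin-positive cells / Signal: immunofluorescence imaging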
DENV2 CPE rescue: protects cells from dengue virus 2 cytopathic effect. DENV2-infected cells, cytopathic effect rescue, plate reader. CPE inhibition, % at 9.99 µM. 1.7% of 350,000 active. AID 651640; in the data active = CPE inhibition above about 20%, passing the limit was not always enough; tested in BHK-21 cells
SIRT5 block: inhibitors of human sirtuin-5 desuccinylase; Purified SirT5, succinyl-peptide AMC, trypsin-coupled fluorescence; inhibition, % at 15 µM; 1.1% of 330,000 active; AID 652115; in the data active = inhibition above about 15%
Each line names hits and unclear results; the compound was inactive in the other large screens. This is a sample that favours compounds with a hit; in the whole collection about 2.5% have one here.

COC(=O)c1ccc(NC(=O)C2CCCN2C(=O)Nc2cccc(C(C)=O)c2)cc1 (stereo unspecified)	none (no result: E-sel inducer)
Cc1noc(C)c1S(=O)(=O)Nc1ccc2c(c1)C(=O)N([C@@H](C)CO)C[C@H](C)[C@@H](CN(C)Cc1ccc(Cl)c(Cl)c1)OCCCC[C@H](C)O2	DENV2 CPE rescue 23 (no result: PglD DTNB)
C[C@H]1CN([C@@H](C)CO)C(=O)c2cc(-c3ccc(F)cc3)cnc2O[C@@H]1CN(C)C(=O)c1ccccc1F	none
O=C(Nc1ccc(Cl)cc1)N[C@H]1CC[C@@H](CCn2cc(Cc3ccccc3)nn2)O[C@H]1CO	DENV2 CPE rescue 46
O=C(CSc1nc2ccsc2c(=O)n1CC1CCC(C(=O)O)CC1)c1ccc(F)cc1 (stereo unspecified)	none
COc1ccc(CN(C)C[C@H]2OCCCC[C@@H](C)Oc3ccc(NC(=O)CCC(F)(F)F)cc3C(=O)N([C@H](C)CO)C[C@H]2C)cc1	none
O=C(Cc1ccccc1)Nc1ccccc1C(=O)N1CCCCC1	none
C[C@H]1CCCCO[C@H](CN(C)C(=O)c2ccccc2)[C@@H](C)CN([C@@H](C)CO)C(=O)c2cc(NC(=O)Nc3ccc(F)cc3)ccc2O1	DENV2 CPE rescue 27.8
C[C@@H]1CCCCO[C@H](CN(C)C(=O)Nc2ccc(F)cc2)[C@H](C)CN([C@H](C)CO)C(=O)c2cc(NC(=O)Nc3ccc(F)cc3)ccc2O1	none (no result: E-sel inducer)
O=C(C[C@H]1C=C[C@@H](NC(=O)C2CCC2)[C@@H](CO)O1)NCC1CC1	DENV2 CPE rescue 58
Cc1cc(C)c2sc(N(CCCN(C)C)C(=O)c3ccc(S(=O)(=O)N(C)Cc4ccccc4)cc3)nc2c1	none (no result: E-sel inducer)
C[N+]1(CC(=O)OCCCC2CCCCC2)CCCC1	ERAP1 HTS inh 108 (no result: PglD DTNB, E-sel inducer)
CCCC#Cc1cnc2c(c1)C(=O)N([C@@H](C)CO)C[C@@H](C)[C@H](CN(C)C(=O)c1ccc3c(c1)OCO3)O2	DENV2 CPE rescue 83.5
CCCNC(=O)C[C@H]1CC[C@H]2[C@H](COc3ccc(NC(=O)Nc4ccccc4F)cc3C(=O)N2C)O1	DENV2 CPE rescue inconclusive
COc1ccc(NC(=O)CN(C)C(=O)c2ccccc2CCc2ccccc2)cc1	none (no result: PglD DTNB)
Cc1noc(C)c1NC(=O)N(C)C[C@H]1OCCCC[C@@H](C)Oc2ccc(NC(=O)Nc3cccc4ccccc34)cc2C(=O)N([C@@H](C)CO)C[C@H]1C	none (no result: ERAP1 HTS inh, SIRT5 block)
C/C=C/c1ccc([C@@H]2[C@@H](CNC(C)=O)N(C(=O)Cc3cccnc3)[C@H]2CO)cc1	none (no result: ERAP1 HTS inh, SIRT5 block)
CC(=O)c1c(C)[nH]c(C(=O)NNC(=O)COc2cc(C)cc(C)c2)c1C	DENV2 CPE rescue 33
COCCCNC(=O)CNC(=O)c1nn(-c2ccc(OC)c(Cl)c2)c(=O)c2ccccc12	SIRT5 block 17 (no result: PglD DTNB)
COc1ccc(NS(=O)(=O)c2cccc(Cl)c2)cc1S(=O)(=O)N1CCCCC1	none (no result: E-sel inducer)
N#Cc1ccc(S(=O)(=O)Nc2ccc3ccccc3n2)cc1	none (no result: PglD DTNB, E-sel inducer)
CS(=O)(=O)c1ccccc1-c1csc(N2CCC(C(N)=O)CC2)n1	E-sel inducer 40.9 (no result: PglD DTNB, DENV2 CPE rescue)
CC(=O)Nc1ccc(NC(=O)CSc2nnc(NC(=O)c3ccccc3F)s2)cc1	DENV2 CPE rescue 30
CO[C@@H]1CN(C)C(=O)c2cc(NC(=O)CC(F)(F)F)ccc2OC[C@H](C)N(S(=O)(=O)c2cn(C)cn2)C[C@@H]1C	SIRT5 block 15.7 (no result: PglD DTNB)
O=C(O)CCNC(=O)OCC1c2ccccc2-c2ccccc21	none (no result: E-sel inducer)
O=C(O)CC/C(=C\c1ccc(N2CCCC2)c([N+](=O)[O-])c1)c1nc2ccccc2s1	none (no result: PglD DTNB)
CCOc1ccccc1N1CCN(C(=O)c2ccc(S(=O)(=O)Nc3ccccc3)cc2)CC1	none (no result: E-sel inducer)
Cc1noc(C)c1NC(=O)Nc1ccc2c(c1)CC(=O)N([C@@H](C)CO)C[C@H](C)[C@H](CN(C)C(=O)Nc1cccc3ccccc13)O2	none
O=C(O)CCC(=O)N1CCN(c2nc(-c3ccccc3)c3cc(Br)ccc3n2)CC1	none (no result: E-sel inducer)
O=C(CC1NCCN(Cc2ccccc2)C1=O)Nc1ccccc1 (stereo unspecified)	DENV2 CPE rescue 71.6 (no result: ERAP1 HTS inh, SIRT5 block)
O=C(CCCn1nnnc1CN1CCOCC1)N1CCC(c2ccccc2Cl)C1 (stereo unspecified)	none
CS(=O)(=O)c1cccc(-c2nnc(NC(=O)c3ccc(S(=O)(=O)N4CCCC4)cc3)o2)c1	DENV2 CPE rescue 61
Cc1ccc(NS(=O)(=O)c2ccccc2)c([N+](=O)[O-])c1	none
Cc1ccccc1-c1ccc(CN2C(C)C(=O)N(Cc3cn(Cc4ccco4)nn3)CCS2(=O)=O)cc1 (stereo unspecified)	none (no result: ERAP1 HTS inh)
NS(=O)(=O)c1ccc(NC(=O)c2cccc(N3C(=O)c4ccccc4C3=O)c2)cc1	none
COc1ccc(OC)c(CN2C(=O)CN(S(C)(=O)=O)CC2(C)C(=O)NCc2ccccc2)c1 (stereo unspecified)	DENV2 CPE rescue 32 (no result: PglD DTNB)
